This passage reports EC50 results from ChEMBL document CHEMBL1155709, “Eleven novel diarylheptanoids and two unusual diarylheptanoid derivatives from the seeds of Alpinia blepharocalyx” (2001).

Test [1] in a line: Cytotoxicity against mouse 26-L5 cells by MTT assay. Particulars: read-out: ED50 (the source's name). Type of test: functional. The gist of the method: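 Murine colon 26-L5 carcinoma cells grown in RPMI-1640 with 10% fetal calf serum, 0.1% NaHCO3 and 2 mM glutamine. MTT assay compared viability in the presence and absence of agents, giving ED50 values. Positive controls were 5-fluorouracil and curcumin.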
For orientation: Formazan colour is commonly taken as a measure of viable cells.

A further test concerns HT-1080. Briefly: Cytotoxicity against human HT1080 cells by MTT assay. Type of test: functional. Particulars: read-out: ED50 (the source's name). The gist of the method: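 Human HT-1080 fibrosarcoma cells kept in Eagle's minimum essential medium with 10% fetal calf serum, 0.1% NaHCO3 and 2 mM glutamine. Viability with and without test agents was read by standard MTT assay, and ED50 was reported. 5-Fluorouracil and curcumin served as positive controls.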

For `O=c1[nH]cc(F)c(=O)[nH]1` [FLUOROURACIL], the EC50 in test [1] (Mus musculus) came to 0.53 µM; with HT-1080 (Homo sapiens, HT-1080), 8 µM.
Turning to `COc1cc(O)c2c(c1C(=O)/C=C/c1ccc(O)cc1)O[C@@H](c1ccc(O)cc1)[C@@H]1[C@@H](c3ccc(O)cc3)O[C@@H](CCc3ccc(O)cc3)C[C@@H]21` [CALYXIN I], the EC50 in test [1] (Mus musculus) is 8.39 µM; in the test on HT-1080 (Homo sapiens, HT-1080), 9.08 µM.
On to `COc1cc(/C=C/C(=O)CC(=O)/C=C/c2ccc(O)c(OC)c2)ccc1O` [CURCUMIN], for which the EC50 in test [1] (Mus musculus) was determined as 23.2 µM; in the test with HT-1080 (Homo sapiens, HT-1080), 23.4 µM.
Take `COc1cc(O)c([C@@H]2C[C@H](CCc3ccc(O)cc3)O[C@H](c3ccc(O)cc3)C2)c(O)c1C(=O)/C=C/c1ccc(O)cc1` [CALYXIN B]: the EC50 in test [1] (Mus musculus) was 10.4 µM; with HT-1080 (Homo sapiens, HT-1080) it was 10.4 µM.
Regarding `COc1cc(O)c2c(c1C(=O)/C=C/c1ccc(O)cc1)O[C@H](c1ccc(O)cc1)[C@@H]1[C@@H](c3ccc(O)cc3)O[C@@H](CCc3ccc(O)cc3)C[C@@H]21` [EPICALYXIN I], the EC50 in test [1] (Mus musculus) was determined as 12.1 µM; in the test on HT-1080 (Homo sapiens, HT-1080), 5.88 µM.
Regarding `COc1cc2c(c3c1C(=O)CC(c1ccc(O)cc1)O3)[C@@H]1C[C@H](CCc3ccc(O)cc3)O[C@H](c3ccc(O)cc3)[C@H]1[C@H](c1ccc(O)cc1)O2` (mixture of isomers) [CALYXIN J], the figures for the EC50 (in test [1]; in the test with HT-1080) were 13.7 µM and 0.32 µM, respectively.
For `COc1cc2c(c3c1C(=O)CC(c1ccc(O)cc1)O3)[C@H](C[C@@H](O)CCc1ccc(O)cc1)C[C@H](c1ccc(O)cc1)O2` (mixture of isomers), the EC50 was determined as 42.1 µM in test [1] (Mus musculus) and 10.1 µM in the test on HT-1080 (Homo sapiens, HT-1080).
Taken in the same sequence, the figures for `COc1cc(O)c2c(c1C(=O)/C=C/c1ccc(O)cc1)O[C@@H](c1ccc(O)cc1)C[C@H]2C[C@@H](O)CCc1ccc(O)cc1` [CALYXIN L] were 28.2 µM and 44.3 µM.
`COc1cc2c(c3c1C(=O)CC(c1ccc(O)cc1)O3)[C@@H]1C[C@H](CCc3ccc(O)cc3)O[C@@H]1O2` (stereo in doubt; 12) [NEOCALYXIN A]: the EC50 in test [1] (Mus musculus) was more than 100 µM; in the test on HT-1080 (Homo sapiens, HT-1080), 10.7 µM.
As for `COc1cc(O)c([C@@H]2C[C@H](CCc3ccc(O)cc3)O[C@H](c3ccc(O)cc3)C2)c2c1C(=O)CC(c1ccc(O)cc1)O2` (stereo in doubt; 3) [CALYXIN K], the EC50 in test [1] is 7.73 µM; in the test with HT-1080 (Homo sapiens, HT-1080), 5.09 µM.
Regarding `COc1cc(O)c(C(/C=C/c2ccc(O)cc2)C[C@@H](O)CCc2ccc(O)cc2)c2c1C(=O)CC(c1ccc(O)cc1)O2` (some centres not stated) [CALYXIN E], the EC50 in test [1] (Mus musculus) turned out to be 98.1 µM; with HT-1080 (Homo sapiens, HT-1080), 21.7 µM.
Take `COc1cc(O)c([C@@H]2C[C@H](CCc3ccc(O)cc3)O[C@@H](c3ccc(O)cc3)C2)c(O)c1C(=O)/C=C/c1ccc(O)cc1` [EPICALYXIN F]: the EC50 in test [1] (Mus musculus) was determined as 0.89 µM; in the test on HT-1080 (Homo sapiens, HT-1080) it was 1.71 µM.
On to `COc1cc(O)c([C@@H]2C[C@H](CCc3ccc(O)cc3)O[C@H](c3ccc(O)cc3)C2)c2c1C(=O)CC(c1ccc(O)cc1)O2` (stereo in doubt; 4) [CALYXIN K], for which the results for the EC50 (in test [1]; in the test on HT-1080) were 33 µM and 4.75 µM, respectively.
In the case of `COc1cc(O)c([C@@H]2C[C@H](CCc3ccc(O)cc3)O[C@@H](c3ccc(O)cc3)C2)c2c1C(=O)CC(c1ccc(O)cc1)O2` (some centres not stated) [CALYXIN G], the EC50 amounted to 42.2 µM in test [1] (Mus musculus) and 25.9 µM in the test on HT-1080 (Homo sapiens, HT-1080).
Turning to `COc1cc2c(c3c1C(=O)CC(c1ccc(O)cc1)O3)[C@@H]1C[C@H](CCc3ccc(O)cc3)O[C@@H]1O2` (stereo in doubt; 13) [NEOCALYXIN A], the EC50 in test [1] is 78 µM; with HT-1080, 20.2 µM.
For `COc1cc2c(c3c1C(=O)CC(c1ccc(O)cc1)O3)[C@@H]1C[C@H](CCc3ccc(O)cc3)O[C@H](c3ccc(O)cc3)[C@H]1[C@H](c1ccc(O)cc1)O2` (stereo in doubt; 7) [CALYXIN J], the EC50 in test [1] (Mus musculus) stood at 23.2 µM; in the test on HT-1080, 8.19 µM.
